Assay results from ChEMBL document CHEMBL2021905, “Structure-activity relationship of novel menaquinone-4 analogues: modification of the side chain affects their biological activities” (J Med Chem, 2012).

How the values were obtained:
[1] = biological target: T1, Nuclear receptor subfamily 1 group I member 2 (Homo sapiens, UniProt O75469); assay: (§1) Induction of human SXR transcriptional activity expressed in human HepG2 cells coexpressing GAL4 at 5 X 10^-6 M after 48 hrs by luciferase reporter gene assay relative to vehicle-treated control; assay type: cell-based; conditions: hepg2, 48 h, 5 µM
T1 sequence (O75469 whole entry): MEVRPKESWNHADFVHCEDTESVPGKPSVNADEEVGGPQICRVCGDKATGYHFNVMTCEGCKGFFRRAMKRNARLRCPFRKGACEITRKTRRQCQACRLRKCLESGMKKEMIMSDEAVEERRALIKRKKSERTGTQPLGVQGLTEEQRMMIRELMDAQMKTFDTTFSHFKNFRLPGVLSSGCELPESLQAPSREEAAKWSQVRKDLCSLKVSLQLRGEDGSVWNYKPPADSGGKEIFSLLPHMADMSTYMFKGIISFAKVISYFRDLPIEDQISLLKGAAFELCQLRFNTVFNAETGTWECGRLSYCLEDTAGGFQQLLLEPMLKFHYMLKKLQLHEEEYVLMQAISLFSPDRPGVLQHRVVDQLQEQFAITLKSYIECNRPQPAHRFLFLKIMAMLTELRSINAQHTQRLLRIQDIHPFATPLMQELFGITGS
Outline: (§2)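 HepG2 cells (2 × 10^5 per well), maintained in Eagle's modified medium with 10% FCS and 1% each penicillin/streptomycin, transfected with pM-SXR (GAL4 fusion), pGVP2-GAL2 reporter and pRL-CMV. 24 h after transfection, treated in fresh medium with compound or ethanol vehicle for 48 h. Dual-luciferase read-out, firefly normalized to Renilla. Three independent experiments; mean ± SD.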

MG-63 [2] = assay: Prodrug conversion in human MG63 cells assessed as formation of deuterium 2-methyl-3-((2E,6E,10E)-3,7,11,15-tetramethylhexadeca-2,6,10,14-tetraenyl)naphthalene-1,4-dione at 1 uM for 24 hrs by LC-APCI-MS/MS analysis; assay type: ADME, cell-based; conditions: mg-63, 24 h
Outline: (§3)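 MG-63 human osteosarcoma cells incubated with compound at a final 1.0 μM, 37 °C, 24 h. Cellular vitamin K compounds extracted with hexane. Converted menaquinone-4 and its epoxide quantified by LC-APCI-MS/MS. Three independent experiments; mean ± SD.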

MG-63 [3] = assay: Prodrug conversion in human MG63 cells assessed as formation of MK-4 at 1 uM for 24 hrs by LC-APCI-MS/MS analysis; assay type: ADME, cell-based; conditions: mg-63, 24 h; outline: as §3
MG-63 [4] = assay: Prodrug conversion in human MG63 cells assessed as formation of deuterium 1a-methyl-7a-((2E,6E,10E)-3,7,11,15-tetramethylhexadeca-2,6,10,14-tetraenyl)naphtho[2,3-b]oxirene-2,7(1aH,7aH)-dione at 1 uM for 24 hrs by LC-APCI-MS/MS analysis; assay type: ADME, cell-based; conditions: mg-63, 24 h; outline: as §3
[5] = biological target: T2, SXR (nuclear receptor subfamily 1 group I member 2) (Homo sapiens, UniProt O75469); assay: as §1; assay type: cell-based; conditions: HepG2 cells expressing human SXR and GAL4, read-out: FC; outline: as §2
T2 sequence (O75469 whole entry): T1 sequence (O75469 whole entry)

| SMILES | Activity [1] | Drug metabolism (MG-63 [2]) | Drug metabolism (MG-63 [3]) | Drug metabolism (MG-63 [4]) | fold induction at 48 h, 5 µM [5] |
| --- | --- | --- | --- | --- | --- |
| [2H]c1c([2H])c([2H])c2c(c1[2H])C(=O)C(C/C=C(\C)CCCC(C)CC/C=C(\C)CCC=C(C)C)=C(C([2H])([2H])[2H])C2=O (centres undefined) | Active | – | – | – | – |
| [2H]c1c([2H])c([2H])c2c(c1[2H])C(=O)C(C/C=C(\C)CCCC(C)CCCC(C)CCC=C(C)C)=C(C([2H])([2H])[2H])C2=O (centres undefined) | Not Active | – | – | – | – |
| [2H]c1c([2H])c([2H])c2c(c1[2H])C(=O)C(C/C=C(\C)CCCC(C)CCCC(C)CCCC(C)C)=C(C([2H])([2H])[2H])C2=O (centres undefined) | Not Active | – | – | – | – |
| [2H]c1c([2H])c([2H])c2c(c1[2H])C(=O)C(CCC(C)CCCC(C)CCCC(C)CCCC(C)C)=C(C([2H])([2H])[2H])C2=O (centres undefined) | Not Active | – | – | – | – |
| [2H]c1c([2H])c([2H])c2c(c1[2H])C(=O)C(C/C=C(\C)CC([2H])([2H])/C=C(/CC/C=C(\C)CCC=C(C)C)C([2H])([2H])[2H])=C(C([2H])([2H])[2H])C2=O | – | Active | Active | Active | – |
| [2H]c1c([2H])c([2H])c2c(c1[2H])C(=O)C(C/C=C(\C)CC/C=C(\C)CC/C=C(\C)CCC=C(C)C)=C(C([2H])([2H])[2H])C2=O | – | – | – | – | 7 |
| [2H]c1c([2H])c([2H])c2c(c1[2H])C(=O)C(C/C=C/CC/C=C(\C)CC/C=C(\C)CCC=C(C)C)=C(C([2H])([2H])[2H])C2=O | Active | Active | Active | Active | – |
| [2H]c1c([2H])c([2H])c2c(c1[2H])C(=O)C(C/C=C(\C)CC/C=C/CC/C=C(\C)CCC=C(C)C)=C(C([2H])([2H])[2H])C2=O | Active | Active | Active | Active | – |
| [2H]c1c([2H])c([2H])c2c(c1[2H])C(=O)C(C/C=C(\C)CC/C=C(\C)CC/C=C/CCC=C(C)C)=C(C([2H])([2H])[2H])C2=O | Active | Active | Active | Active | – |
| [2H]c1c([2H])c([2H])c2c(c1[2H])C(=O)C(C/C=C(\C)CC/C=C(\C)CC/C=C(\C)CC/C=C/C)=C(C([2H])([2H])[2H])C2=O | Active | Active | Active | Active | – |
